{"data": "Assay results of several laboratories", "XDH": "Xanthine dehydrogenase/oxidase (XDH, Bos taurus, UniProt P80457)", "CTSL": "Procathepsin L (CTSL, Homo sapiens, UniProt P07711)", "PRKAA1": "5'-AMP-activated protein kinase catalytic subunit alpha-1 (PRKAA1, Homo sapiens, UniProt Q13131)"}
{"SMILES": "C[C@H](C(=O)N[C@H]1COc2ccccc2[C@@H]1S(C)(=O)=O)c1ccc(F)cc1", "target": "XDH", "assay": "enzyme activity, inhibitor", "setting": "10 µM", "inhibition [%]": 10}
{"SMILES": "CC[C@H](NC(=O)OCc1ccccc1)C(=O)N[C@H](C(=O)N[C@@H](Cc1ccccc1)C(=O)N(C)N(C#N)CCC(N)=O)C(C)(C)C", "target": "CTSL", "assay": "enzyme activity, inhibitor", "setting": "50 µM", "inhibition [%]": 99}
{"SMILES": "N=C(N)c1ccc2cc(OC(=O)c3ccc(N=C(N)N)cc3)ccc2c1", "target": "CTSL", "assay": "enzyme activity, inhibitor", "setting": "10 µM", "inhibition [%]": 57}
{"SMILES": "O=C(Oc1cncc(Cl)c1)c1cc2cc(Cl)ccc2[nH]1", "target": "CTSL", "assay": "enzyme activity, inhibitor", "setting": "10 µM", "inhibition [%]": 3}
{"SMILES": "COc1cc(Nc2ncc(F)c(Nc3ccc4c(n3)NC(=O)C(C)(C)O4)n2)cc(OC)c1OC", "target": "PRKAA1", "assay": "binding, competition with immobilised ligand", "setting": "10 µM", "inhibition [%]": 74}
{"SMILES": "NC(=O)Cc1ccccc1", "target": "XDH", "assay": "enzyme activity, inhibitor, absorbance", "setting": "100 µg/mL", "inhibition [%]": 7.3}
{"SMILES": "CC(C)C[C@H](NC(=O)[C@H]1O[C@@H]1C(=O)O)C(=O)NCCCCN=C(N)N", "target": "CTSL", "assay": "enzyme activity, inhibitor", "setting": "50 nM", "inhibition [%]": 84}
{"SMILES": "CC(C)N1CCC[C@H]1CNC(=O)c1cn(C2CCCC2)c(=O)c2c1c1ccccc1n2C", "target": "Alpha-1B adrenergic receptor (Adra1b, Rattus norvegicus, UniProt P15823)", "assay": "ligand displacement, radioligand", "setting": "10 µM", "inhibition [%]": -10}
{"SMILES": "C#Cc1n[nH]c2c(-c3cn([C@@H](C)c4ccccn4)c(=O)[nH]c3=O)cc(F)cc12", "target": "Phosphatidylinositol 4-kinase beta (PI4KB, Homo sapiens, UniProt Q9UBF8)", "assay": "enzyme activity, inhibitor", "setting": "0.1 µM", "inhibition [%]": 9.3}
{"SMILES": "Cn1cc(-c2cccc(N3CCc4c(sc5c4CC(C)(C)C5)C3=O)c2CO)cc(Nc2ccncn2)c1=O", "target": "PRKAA1", "assay": "enzyme activity, inhibitor", "setting": "1 µM", "inhibition [%]": 1}
{"SMILES": "CN(C)C(=O)COC(=O)Cc1ccc(OC(=O)c2ccc(NC(=N)N)cc2)cc1", "target": "CTSL", "assay": "enzyme activity, inhibitor", "setting": "10 µM", "inhibition [%]": 2}
{"SMILES": "CC[C@H](NC(=O)OCc1ccccc1)C(=O)N[C@H](C(=O)N[C@@H](CC(C)C)C(=O)N(C)N(C#N)CCC(N)=O)C(C)(C)C", "target": "CTSL", "assay": "enzyme activity, inhibitor", "setting": "50 µM", "inhibition [%]": 100}
{"SMILES": "Cn1cc(-c2cc(F)cc(N3CCn4c(cc5c4CCCC5)C3=O)c2CO)cc(Nc2ccc(N3CCN(C4COC4)CC3)cn2)c1=O", "target": "Sphingosine kinase 2 (SPHK2, Homo sapiens, UniProt Q9NRA0)", "assay": "enzyme activity, inhibitor", "setting": "0.1 µM", "inhibition [%]": -10}
